Values after ≈ are worked out from the molar mass of the structure shown.
What was measured:
Type in all cases: functional
Escherichia coli [1] = assay: Evaluated for the minimum inhibitory concentration against Escherichia coli UB 1005
How it was run: (§1)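 MIC by serial 2-fold dilution in Mueller-Hinton broth; results given as minimum inhibitory concentrations (nmol/mL).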

Pseudomonas aeruginosa [2] = assay: Evaluated for the minimum inhibitory concentration against Pseudomonas aeruginosa 18S/H ( Class Id beta-lactamase overproducer); how it was run: as §1
Pseudomonas aeruginosa [3] = assay: Minimum inhibitory concentration against Pseudomonas aeruginosa ATCC 27853
How it was run: (§2)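 Broth MIC determination: serial 2-fold dilutions in Mueller-Hinton broth by standard methodology; the lowest concentration inhibiting growth is reported as the MIC, in nmol/mL.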

Proteus vulgaris [4] = assay: Evaluated for the minimum inhibitory concentration against Proteus vulgaris 1028 BC ( Class Ic beta-lactamase overproducer); how it was run: as §1
Streptococcus pneumoniae [5] = assay: Minimum inhibitory concentration against Streptococcus pneumoniae 6301; how it was run: as §2
Streptococcus pyogenes [6] = assay: Minimum inhibitory concentration against Streptococcus pyogenes 4; how it was run: as §2
Staphylococcus aureus [7] = assay: Minimum inhibitory concentration against Staphylococcus aureus 95 (Methicillin-resistant, high-level beta-lactamase producer)
How it was run: (§3)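 Serial 2-fold broth dilution in Mueller-Hinton broth, run by standard methodology; read-out is the minimum inhibitory concentration (MIC).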

Enterobacter cloacae [8] = assay: Evaluated for the minimum inhibitory concentration against Enterobacter cloacae P99 ( Class Ia beta-lactamase overproducer); how it was run: as §1
Proteus vulgaris [9] = assay: Evaluated for the minimum inhibitory concentration against Proteus vulgaris 1028 BC ( Class Ic beta-lactamase overproducer; how it was run: as §1
Staphylococcus aureus [10] = assay: Evaluated for the minimum inhibitory concentration against Staphylococcus aureus ATCC 29213 ( inducible, low level beta-lactamase producer); how it was run: as §3
Staphylococcus aureus [11] = assay: Evaluated for the minimum inhibitory concentration against Staphylococcus aureus 1059B ( inducible, high level beta-lactamase producer); how it was run: as §3
Citrobacter freundii = assay: In vitro antibacterial activity was determined against Citrobacter freundii BS-16; how it was run: as §1
Enterobacter cloacae [12] = assay: In vitro antibacterial activity was determined against Enterobacter cloacae P99 (Class Ia beta-lactamase overproducer); how it was run: as §1
Escherichia coli [13] = assay: In vivo effective dose against mice infected with Escherichia coli 257
How it was run: (§4)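 Mouse protection test against systemic infection, run by literature procedures; the compound was given subcutaneously, and the effective dose (ED50, mg/kg) was determined.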

Escherichia coli [14] = assay: In vitro antibacterial activity was determined against Escherichia coli DC-O; how it was run: as §1
Escherichia coli [15] = assay: In vitro antibacterial activity was determined against Escherichia coli TEM-1 (TEM-1 (class IIIa) beta-lactamase producer); how it was run: as §1
Micrococcus luteus = assay: In vitro antibacterial activity was determined against Micrococcus luteus PCI; how it was run: as §1
Proteus mirabilis = assay: In vitro antibacterial activity was determined against Proteus mirabilis 90; how it was run: as §1
Proteus vulgaris [16] = assay: In vitro antibacterial activity was determined against Proteus vulgaris 1028 BC (Class Ic beta-lactamase overproducer); how it was run: as §1
Serratia marcescens = assay: In vitro antibacterial activity was determined against Serratia marcescens 1071; how it was run: as §2
Staphylococcus aureus [17] = assay: In vitro antibacterial activity was determined against Staphylococcus aureus 1059B ( inducible, high level beta-lactamase producer); how it was run: as §2
Staphylococcus aureus [18] = assay: In vitro antibacterial activity was determined against Staphylococcus aureus ATCC 29213 (inducible, low level beta-lactamase producer); how it was run: as §3
Streptococcus pyogenes [19] = assay: In vivo effective dose against mice infected with streptococcus pyogenes 4; how it was run: as §4
Streptococcus pneumoniae [20] = assay: (§5) In vitro antibacterial activity was determined against Streptococcus pneumoniae 6301; how it was run: as §2
Streptococcus pneumoniae [21] = assay: as §5; how it was run: as §2; remark: listed apart in the source
Streptococcus pyogenes [22] = assay: In vitro antibacterial activity was determined against Streptococcus pyogenes 4; how it was run: as §2
Pseudomonas aeruginosa [23] = assay: In vitro antibacterial activity was determined against Pseudomonas aeruginosa 18S/H (Class Id beta-lactamase overproducer); how it was run: as §2
Pseudomonas aeruginosa [24] = assay: In vitro antibacterial activity was determined against Pseudomonas aeruginosa ATCC 27853; how it was run: as §2
Enterococcus faecalis = assay: In vitro antibacterial activity was determined against Enterococcus faecalis ATCC 29212; how it was run: as §1
Staphylococcus aureus [25] = assay: In vitro antibacterial activity was determined against Staphylococcus aureus 95 (Methicillin-resistant, high-level beta-lactamase producer); how it was run: as §3

CCn1cc(C(=O)OCC2=C(C(=O)O)N3C(=O)[C@@H](NC(=O)/C(=N/OC)c4csc(N)n4)C3SC2)c(=O)c2cc(F)c(N3CCCC3)cc21 (stereo not given in full)
MIC (Escherichia coli [1]): 0.5 µg/mL (≈ 0.715 µM) | MIC (Pseudomonas aeruginosa [2]): 32 µg/mL (≈ 45.7 µM) | MIC (Pseudomonas aeruginosa [3]): > 128 µg/mL | MIC (Proteus vulgaris [4]): 4 µg/mL (≈ 5.72 µM) | MIC (Streptococcus pneumoniae [5]): < 0.008 µg/mL | MIC (Streptococcus pyogenes [6]): 1 µg/mL (≈ 1.43 µM) | MIC (Staphylococcus aureus [7]): 0.5 µg/mL (≈ 0.715 µM)

CCn1cc(C(=O)O)c(=O)c2cc(F)c(N3CCN(C=O)CC3)cc21 [4-N-FORMYL-1-PIPERAZINYL-NORFLOXACIN]
MIC (Enterobacter cloacae [8]): 0.5 µg/mL (≈ 1.44 µM) | MIC (Pseudomonas aeruginosa [2]): 2 µg/mL (≈ 5.76 µM) | MIC (Pseudomonas aeruginosa [3]): 16 µg/mL (≈ 46.1 µM) | MIC (Proteus vulgaris [9]): 0.5 µg/mL (≈ 1.44 µM) | MIC (Staphylococcus aureus [10]): 1 µg/mL (≈ 2.88 µM) | MIC (Streptococcus pneumoniae [5]): 8 µg/mL (≈ 23 µM) | MIC (Streptococcus pyogenes [6]): 8 µg/mL (≈ 23 µM) | MIC (Staphylococcus aureus [11]): 1 µg/mL (≈ 2.88 µM) | MIC (Staphylococcus aureus [7]): 1 µg/mL (≈ 2.88 µM)

CN1CCN(c2c(F)cc3c(=O)c(C(=O)O)cn(CCF)c3c2F)CC1 [FLEROXACIN]
MIC (Citrobacter freundii): 1 µg/mL (≈ 2.71 µM) | MIC (Enterobacter cloacae [12]): 0.125 µg/mL (≈ 0.338 µM) | ED50 (Escherichia coli [13]): 0.4 mg/kg | MIC (Escherichia coli [14]): 1.19 µM (≈ 0.44 µg/mL) | MIC (Escherichia coli [15]): 0.125 µg/mL (≈ 0.338 µM) | MIC (Micrococcus luteus): 38.2 µM (≈ 14.1 µg/mL) | MIC (Proteus mirabilis): 0.5 µg/mL (≈ 1.35 µM) | MIC (Proteus vulgaris [16]): 0.25 µg/mL (≈ 0.677 µM) | MIC (Serratia marcescens): 0.25 µg/mL (≈ 0.677 µM) | MIC (Staphylococcus aureus [17]): 0.5 µg/mL (≈ 1.35 µM) | MIC (Staphylococcus aureus [18]): 0.5 µg/mL (≈ 1.35 µM) | ED50 (Streptococcus pyogenes [19]): 183 mg/kg | MIC (Streptococcus pneumoniae [20]): 9.53 µM (≈ 3.52 µg/mL) | MIC (Streptococcus pneumoniae [21]): 4 µg/mL (≈ 10.8 µM) | MIC (Streptococcus pyogenes [22]): 1 µg/mL (≈ 2.71 µM) | MIC (Pseudomonas aeruginosa [23]): 2 µg/mL (≈ 5.42 µM) | MIC (Pseudomonas aeruginosa [24]): 4 µg/mL (≈ 10.8 µM) | MIC (Enterococcus faecalis): 4 µg/mL (≈ 10.8 µM) | MIC (Staphylococcus aureus [25]): 0.5 µg/mL (≈ 1.35 µM)

From ChEMBL document CHEMBL1125107, “Cephalosporin 3'-quinolone esters with a dual mode of action” (J Med Chem, 1990)
